Screening results: PubChem BioAssay, The Scripps Research Institute Molecular Screening Center
Most compounds without a hit are left out; they make up all but 3.3% or so of the library.
LEDGF integ inh – blocks HIV-1 LEDGF/p75-dependent DNA integration; TR-FRET IN-LEDGF/p75 DNA integration, Eu/Cy5; inhibition, % at 3.7 µM; actives 0.64% (n = 370,000); AID 743269;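 active means inhibition above the screen-wide mean plus 3 SD, cut at about 13% in these data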;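 further: signal is the Cy5 over europium emission ratio at 671 and 618 nm; 0% = plate median of compound wells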
TDP2 inh – TDP2 (human) inhibition, absorbance primary screen; O95551; recombinant TDP2, T5PNP hydrolysis, p-nitrophenol absorbance 415 nm; inhibition, % at 12.8 µM; actives 0.34% (n = 370,000); AID 720702;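 active means inhibition above the mean of all tested compounds plus 3 SD, set per campaign, cut at about 25% in these data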;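 further: 0% = DMSO with enzyme and 100% = buffer with substrate but no TDP2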
Target sequence (O95551 whole entry, looked up): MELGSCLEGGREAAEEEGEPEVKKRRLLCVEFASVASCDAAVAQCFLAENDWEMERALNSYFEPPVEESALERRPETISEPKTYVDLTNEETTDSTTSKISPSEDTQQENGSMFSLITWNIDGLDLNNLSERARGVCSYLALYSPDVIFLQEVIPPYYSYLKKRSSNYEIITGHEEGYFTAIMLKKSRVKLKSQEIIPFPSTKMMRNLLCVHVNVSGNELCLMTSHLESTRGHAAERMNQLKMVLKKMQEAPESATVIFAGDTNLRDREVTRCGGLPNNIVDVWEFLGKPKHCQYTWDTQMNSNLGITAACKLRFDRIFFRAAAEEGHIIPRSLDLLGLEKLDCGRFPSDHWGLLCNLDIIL
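Assay system: recombinant human TDP2 / Reagent: T5PNP substrate at 5 mM, a TopII-DNA adduct mimic / Measured by: epi absorbance from released p-nitrophenol / Evaluation: % inhibition relative to enzyme-containing and enzyme-free wells / Control set: enzyme-free and DMSO wells / Replicates: each compound tested once, singlicate / Schedule: enzyme reaction with compound for 2 h at 37 °C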
UHRF1 MBD2 ctr – UHRF1 methyl-DNA binding inhibition; Q96T88; UHRF1 binding to methylated oligo, TR-FRET; inhibition, % at 4.4 µM; actives 0.75% (n = 370,000); AID 687016; in the data active means inhibition above about 21%;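 further: UHRF1 SRA domain binding a hemimethylated CpG hairpin DNA probe; 0% = median of test compound wells and 100% = reference inhibitor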
SIAE inh – blocks human sialic acid acetylesterase. Q9HAT2. SIAE FP-Rh probe binding, fluorescence polarization. inhibition, % at 9.66 µM. actives 0.69% (n = 370,000);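 active means inhibition above a cutoff: mean of compounds within the control limits plus 3 SD of those, cut at about 17% in these data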;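 further: 0% = plate median of compound wells and 100% = probe without SIAE protein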
MBD2 inh – MBD2-methylated oligo binding inhibition; TR-FRET, MBD2 binding to methylated oligonucleotide; inhibition, % at 4.4 µM; actives 0.31% (n = 370,000); in the data active means inhibition above about 13%
PRMT1 inh – inhibitors of human PRMT1; AID 652257; actives 1.3% (n = 370,000); Q99873; recombinant PRMT1, activity-based probe fluorescence polarization; inhibition, % at 2.79 µM;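 active means inhibition above about 21% made by adding two undisclosed values, limit read from the data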
* = called active by the depositor; i = inactive.

SMILES | LEDGF integ inh | TDP2 inh | UHRF1 MBD2 ctr | SIAE inh | MBD2 inh | PRMT1 inh
COc1ccc(OC(=O)N(C)C[C@@H]2OCc3cnnn3CCCC(=O)N([C@H](C)CO)C[C@H]2C)cc1 | -2 | 2 | 1 | 0 | 2 | 4
O=c1[nH]c(=O)n(Cc2ccco2)c(O)c1C=NC1CC1 | -1 | -1 | 1 | 5 | 2 | 3
C[n+]1c(-c2ccccc2)sc2ccccc21 | -1 | 6 | -1 | -7 | 0 | 35*
Nc1ccc(N=Nc2ccccc2)cc1 | -2 | 1 | -3 | 2 | 3 | 4
O=c1[nH]c(=O)n(Cc2ccco2)c(O)c1C=NCc1ccc2c(c1)OCO2 | 12 | -20 | 3 | -1 | -3 | 23*
COc1ccc(C2SCC(=O)Nc3c2c(C)nn3-c2ccccc2)cc1 (stereo unspecified) | -2 | 3 | 0 | 0 | 0 | 23*
Nc1cccc(SC2CC(=O)N(c3ccc(Cl)cc3C(=O)c3ccccc3)C2=O)c1 (stereo unspecified) | -3 | -1 | 28* | -7 | -4 | 3
C1=C(c2c[nH]c3ccccc23)CCN(Cc2ccccc2)C1 | -2 | 8 | -3 | 5 | -2 | 2
O=C(NCCN1CCC2(CC1)C(=O)NCN2c1ccccc1)c1ccc(Cl)c(Cl)c1 | 2 | 2 | -5 | 4 | 2 | -3
N=c1c2c(-c3ccccc3)c(-c3ccccc3)n(Cc3ccccc3)c2ncn1C1CCC(O)CC1 (stereo unspecified) | 0 | -10 | 0 | 17 | -2 | -5
COc1ccc(C=C2C(=O)NC(=S)NC2=O)cc1OC | 0 | -9 | -1 | -2 | 1 | 14
O=C(N/N=C/c1c(O)n(Cc2ccc(F)cc2)c(=O)[nH]c1=O)c1ccccc1O | -6 | -4 | 0 | 11 | 5 | 6
COP(=O)(C(=O)Nc1ccccc1)C(CC(C)C)NC(=O)OCc1ccccc1 (stereo unspecified) | 3 | 10 | 1 | -3 | -1 | -2
O=P(O)(Oc1ccccc1)c1ccccc1 | 6 | 3 | 21* | -1 | 8 | -1
O=C1NC(=O)N(c2ccc3c(c2)OCO3)C(=O)/C1=C\c1ccc(-c2ccccc2C(=O)O)o1 | 4 | -3 | 18 | -24 | 2 | 8
Cc1ccc(CC2C(=O)N(C)C(=O)N(C)C2=O)s1 | 1 | 8 | -2 | 3 | 3 | 21*
CCCOc1ccc(C(=O)NC(=S)N2C[C@H]3C[C@H](C2)c2cccc(=O)n2C3)cc1 | 2 | -8 | -2 | 0 | 1 | 25*
C=CCN1C(=O)NC(=O)/C(=C\c2ccc(-c3ccccc3[N+](=O)[O-])o2)C1=O | 4 | 12 | 56* | -6 | 3 | 17
CCN(CC)c1ccc(N=Cc2c(O)n(Cc3ccccc3)c(=O)[nH]c2=O)cc1 | -3 | 4 | -3 | 8 | 3 | 2
CC(C)CC1C(C#N)=C(N)Oc2c1c(=O)oc1ccccc21 (stereo unspecified) | 7 | 7 | 76* | 12 | -2 | -3
COc1ccccc1N1C(=O)NC(=O)/C(=C/c2ccc([N+](=O)[O-])s2)C1=O | 10 | 18 | 1 | 0 | 1 | 27*
CO[C@H]([C@H](C)/C=C/N(C)C=O)[C@@H](C)C(=O)CC[C@H](C)[C@H](O)[C@H](C)[C@H]1OC(=O)/C=C/C(C)=C/[C@H](O)[C@H](OC)C[C@@H]2C=CC[C@@H](C[C@H](OC)[C@@H](CO)[C@@H](OC)C[C@@H](OC)[C@@H]1C)O2 | 3 | -9 | -1 | 0 | -1 | -2
CC(=O)C1CCC2C3CCC4CC(O)CCC4(C)C3C(=O)CC12C (stereo unspecified) | 0 | 8 | -1 | 0 | -3 | 2
O=C1NC(=S)N(c2ccccc2)C(=O)C1C(c1ccncc1)C1C(=O)NC(=S)N(c2ccccc2)C1=O (stereo unspecified) | -2 | -9 | 5 | -6 | -1 | 28*
CN1C(=O)C(=Cc2ccccc2OCc2ccccc2Cl)C(=O)N(C)C1=O | 1 | 1 | -1 | -2 | -1 | 23*
O=S(=O)(c1cc(Cl)cc(Cl)c1)N1Cc2cc(-c3ccccc3)ccc2-n2nncc2C1 | -1 | 2 | 0 | -3 | 4 | 9
C=CCN1CCc2cccc3c2[C@H]1Cc1ccc(O)c(O)c1-3 | 2 | -21 | 4 | 15 | 1 | 40*
